In ChEMBL document CHEMBL4196166 (J Med Chem, 2018):
Active and inactive are the calls of the source. The rule behind the calls is not given here.

How the values were obtained:
[1] = molecular target: Transmembrane protease serine 11D (Homo sapiens) (UniProt O60235); test: Inhibition of transmembrane protease serine 11D (unknown origin) at 10 nM to 33.3 uM after 30 mins by gel-based ABPP assay
[2] = tested on: MDA-MB-231; test: Cytotoxicity against human MDA-MB-231 cells assessed as reduction in cell viability after 48 hrs by CellTiter 96 Aqueous One solution cell proliferation assay; assay type: functional, cell-based; conditions: MDA-MB-231, 48 h
Outline: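 Cells grown in DMEM high glucose with 10% heat-inactivated FCS, seeded at 5000/well and left 18 h. Compounds added at 1 nM–100 µM final (0.2% vehicle), n = 4 wells per concentration, with colour blanks. After 48 h, MTS reagent added for 2 h and A490 read. IC50 from a variable-slope sigmoidal fit.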

[3] = molecular target: Trypsin (Homo sapiens, UniProt P07477+P07478+P35030); test: Inhibition of trypsin (unknown origin) at 10 nM to 33.3 uM after 30 mins by gel-based ABPP assay; assay type: protein assay
[4] = molecular target: Lysosomal Pro-X carboxypeptidase (Homo sapiens) (UniProt P42785); test: Inhibition of prolylcarboxypeptidase (unknown origin) at 10 nM to 33.3 uM after 30 mins by gel-based ABPP assay
Chain of Lysosomal Pro-X carboxypeptidase (Homo sapiens) (P42785 whole entry): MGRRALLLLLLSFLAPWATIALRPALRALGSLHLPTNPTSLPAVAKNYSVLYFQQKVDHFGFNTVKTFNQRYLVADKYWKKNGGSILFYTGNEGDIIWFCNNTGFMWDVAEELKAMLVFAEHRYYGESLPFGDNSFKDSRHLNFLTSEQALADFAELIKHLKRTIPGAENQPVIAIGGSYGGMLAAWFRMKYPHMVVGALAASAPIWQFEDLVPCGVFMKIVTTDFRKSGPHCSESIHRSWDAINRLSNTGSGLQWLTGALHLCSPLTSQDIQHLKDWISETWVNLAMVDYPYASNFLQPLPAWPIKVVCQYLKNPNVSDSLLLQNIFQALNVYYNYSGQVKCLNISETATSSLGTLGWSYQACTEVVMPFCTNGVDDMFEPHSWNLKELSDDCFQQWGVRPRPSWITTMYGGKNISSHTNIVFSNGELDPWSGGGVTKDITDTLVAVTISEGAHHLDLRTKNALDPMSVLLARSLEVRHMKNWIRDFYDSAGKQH

[5] = molecular target: Complement C1s subcomponent (Homo sapiens) (UniProt P09871); test: Inhibition of C1S (unknown origin) at 10 nM to 33.3 uM after 30 mins by gel-based ABPP assay
Chain of Complement C1s subcomponent (Homo sapiens) (P09871 16-437 limits assumed): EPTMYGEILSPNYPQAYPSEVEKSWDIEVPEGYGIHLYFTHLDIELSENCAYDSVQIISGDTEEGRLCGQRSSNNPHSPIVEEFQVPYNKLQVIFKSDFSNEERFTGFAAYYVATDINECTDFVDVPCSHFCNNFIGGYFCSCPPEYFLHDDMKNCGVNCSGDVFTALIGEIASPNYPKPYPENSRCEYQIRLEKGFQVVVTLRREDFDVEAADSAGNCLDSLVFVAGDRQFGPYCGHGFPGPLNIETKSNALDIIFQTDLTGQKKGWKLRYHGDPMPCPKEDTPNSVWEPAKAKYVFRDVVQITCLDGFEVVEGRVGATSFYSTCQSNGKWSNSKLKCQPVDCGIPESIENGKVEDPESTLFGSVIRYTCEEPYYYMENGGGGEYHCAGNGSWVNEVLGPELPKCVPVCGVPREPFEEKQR
Chain of Complement C1s subcomponent (Homo sapiens) (P09871 438-688 limits assumed): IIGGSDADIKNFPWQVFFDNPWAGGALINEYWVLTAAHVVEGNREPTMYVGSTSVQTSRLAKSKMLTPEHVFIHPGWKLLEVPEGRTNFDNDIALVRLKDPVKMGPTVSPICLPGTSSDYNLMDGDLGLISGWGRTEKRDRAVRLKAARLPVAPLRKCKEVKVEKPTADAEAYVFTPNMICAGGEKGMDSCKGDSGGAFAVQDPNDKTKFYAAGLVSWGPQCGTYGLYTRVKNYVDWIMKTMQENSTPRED

[6] = tested on: Homo sapiens; test: Antitumor activity against human AsPC1 cells xenografted in BALB/c nu/nu mouse co-implanted with human PSC assessed as reduction in tumor volume at 10 mg/kg/day, ip measured after 28 days post first dose; assay type: functional, organism-based
Outline: (§1)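 Orthotopic AsPC-1 plus human stellate cell co-implant (1×10^6 each) in the pancreatic tail of female nude BALB/c nu/nu mice. From day 7, dosed for 4 weeks (n = 4/group) with 10 mg/kg/day ip in acetate pH 5.5/DMSO/Kolliphor vehicle, or gemcitabine 75 mg/kg gavage twice weekly. Tumors resected at 4 weeks after first injection and measured with calipers by two observers. Volume = 1/2(length×breadth×width). Mean ± SEM.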

[7] = tested on: Homo sapiens; test: Antimetastatic activity against human PSC xenografted in BALB/c nu/nu mouse co-implanted with human AsPC1 cells assessed as reduction in metastasis lesions in liver at 10 mg/kg/day, ip measured after 28 days post first dose by haematoxylin and eosin staining-based microscopic analysis; assay type: functional, organism-based
Outline: (§2)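 Female athymic BALB/c nu/nu mice, 6–8 weeks old. 1×10^6 AsPC-1 and 1×10^6 human pancreatic stellate cells in 50 µL PBS injected into the pancreatic tail. Treatment randomized on day 7 (n = 4/group) for 4 weeks: 10 mg/kg/day ip in 50 mM sodium acetate pH 5.5/10% DMSO/1% Kolliphor HS-15, or gemcitabine 75 mg/kg by oral gavage twice weekly, or vehicle. At kill, liver scored for visible macrometastases, fixed in formalin, and 4 µm sections stained with H&E. Chi-square test.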

[8] = molecular target: Plasminogen (Homo sapiens, UniProt P00747); test: Inhibition of plasmin (unknown origin) at 10 nM to 33.3 uM after 30 mins by gel-based ABPP assay
Chain of Plasminogen (P00747 97-580 limits assumed): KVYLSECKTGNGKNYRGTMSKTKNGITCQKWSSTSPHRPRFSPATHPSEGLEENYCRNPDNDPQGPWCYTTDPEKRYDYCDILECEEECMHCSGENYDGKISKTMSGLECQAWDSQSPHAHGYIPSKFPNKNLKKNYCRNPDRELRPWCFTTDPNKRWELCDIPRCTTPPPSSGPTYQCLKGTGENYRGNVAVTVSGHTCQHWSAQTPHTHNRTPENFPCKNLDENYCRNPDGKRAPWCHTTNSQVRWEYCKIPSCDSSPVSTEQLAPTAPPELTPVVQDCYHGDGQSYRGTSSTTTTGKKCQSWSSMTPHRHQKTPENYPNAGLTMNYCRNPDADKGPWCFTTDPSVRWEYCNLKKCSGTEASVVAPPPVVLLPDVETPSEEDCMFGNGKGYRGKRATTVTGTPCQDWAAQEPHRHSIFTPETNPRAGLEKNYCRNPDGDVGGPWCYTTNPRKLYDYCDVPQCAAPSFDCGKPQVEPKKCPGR
Chain of Plasminogen (P00747 581-810 limits assumed): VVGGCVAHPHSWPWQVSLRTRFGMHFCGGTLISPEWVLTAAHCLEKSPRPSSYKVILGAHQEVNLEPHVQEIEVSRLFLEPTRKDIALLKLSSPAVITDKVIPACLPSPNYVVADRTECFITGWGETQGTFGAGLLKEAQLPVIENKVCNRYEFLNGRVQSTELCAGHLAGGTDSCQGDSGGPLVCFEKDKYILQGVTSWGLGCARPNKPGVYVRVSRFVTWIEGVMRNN

[9] = tested on: Homo sapiens; test: Antitumor activity against human PSC xenografted in BALB/c nu/nu mouse co-implanted with human AsPC1 cells assessed as reduction in tumor volume at 10 mg/kg/day, ip measured after 28 days post first dose; assay type: functional, organism-based; outline: as §1
[10] = tested on: ASPC1; test: Antimetastatic activity against human AsPC1 cells xenografted in BALB/c nu/nu mouse co-implanted with human PSC assessed as reduction in metastasis lesions in liver at 10 mg/kg/day, ip measured after 28 days post first dose by haematoxylin and eosin staining-based microscopic analysis; assay type: functional, organism-based; outline: as §2
[11] = molecular target: Plasma kallikrein (Homo sapiens, UniProt P03952); test: Inhibition of plasma kallikrein (unknown origin) at 10 nM to 33.3 uM after 30 mins by gel-based ABPP assay
Chain of Plasma kallikrein (P03952 20-390 limits assumed): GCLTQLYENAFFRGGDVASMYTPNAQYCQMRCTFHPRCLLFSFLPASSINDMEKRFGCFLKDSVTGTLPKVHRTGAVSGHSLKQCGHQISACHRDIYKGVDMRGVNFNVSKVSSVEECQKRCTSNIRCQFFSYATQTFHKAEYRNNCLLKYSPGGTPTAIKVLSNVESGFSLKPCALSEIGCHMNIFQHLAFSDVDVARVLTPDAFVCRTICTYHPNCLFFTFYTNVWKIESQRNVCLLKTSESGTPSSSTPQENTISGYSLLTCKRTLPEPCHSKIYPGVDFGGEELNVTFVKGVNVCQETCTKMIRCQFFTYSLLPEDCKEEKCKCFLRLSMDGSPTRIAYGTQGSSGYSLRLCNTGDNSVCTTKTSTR
Chain of Plasma kallikrein (P03952 391-638 limits assumed): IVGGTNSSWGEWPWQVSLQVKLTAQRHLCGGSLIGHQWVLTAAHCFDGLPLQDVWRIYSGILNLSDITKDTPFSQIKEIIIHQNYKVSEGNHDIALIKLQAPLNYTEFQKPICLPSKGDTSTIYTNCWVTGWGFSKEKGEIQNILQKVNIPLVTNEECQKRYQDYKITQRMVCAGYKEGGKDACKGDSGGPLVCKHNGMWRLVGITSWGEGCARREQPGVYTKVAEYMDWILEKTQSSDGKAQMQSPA

[12] = molecular target: Adenosine receptor A2a (Homo sapiens) (UniProt P29274); test: Displacement of [3H]ZM241385 from human wild type adenosine A2A receptor at 10 uM
Chain of Adenosine receptor A2a (Homo sapiens) (P29274 whole entry): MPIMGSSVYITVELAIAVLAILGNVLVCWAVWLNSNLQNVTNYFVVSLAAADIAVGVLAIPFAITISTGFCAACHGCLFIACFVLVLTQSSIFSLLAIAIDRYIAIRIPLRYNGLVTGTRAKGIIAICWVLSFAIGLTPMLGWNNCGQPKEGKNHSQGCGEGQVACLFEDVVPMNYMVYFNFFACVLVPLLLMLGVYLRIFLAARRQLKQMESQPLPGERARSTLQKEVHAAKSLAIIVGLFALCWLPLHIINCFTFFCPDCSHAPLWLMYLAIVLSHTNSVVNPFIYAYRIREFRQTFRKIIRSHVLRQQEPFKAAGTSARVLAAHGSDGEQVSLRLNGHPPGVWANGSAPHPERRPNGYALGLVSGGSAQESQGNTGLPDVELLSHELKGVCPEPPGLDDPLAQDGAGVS
Outline: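 Compounds tested at 10 µM for displacement of 2.5 nM [3H]ZM241385 from human wild-type A2A receptor. Total binding taken without inhibitor. Nonspecific binding defined with 100 µM NECA. At least three independent experiments, each in duplicate. Mean ± SEM.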

Chain of Transmembrane protease serine 11D (Homo sapiens) (O60235 1-186 limits assumed): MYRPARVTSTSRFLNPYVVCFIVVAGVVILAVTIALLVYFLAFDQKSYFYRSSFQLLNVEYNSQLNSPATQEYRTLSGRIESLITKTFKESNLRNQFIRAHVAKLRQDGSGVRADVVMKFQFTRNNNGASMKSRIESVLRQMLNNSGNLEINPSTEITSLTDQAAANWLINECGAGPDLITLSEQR
Chain of Transmembrane protease serine 11D (Homo sapiens) (O60235 187-418 limits assumed): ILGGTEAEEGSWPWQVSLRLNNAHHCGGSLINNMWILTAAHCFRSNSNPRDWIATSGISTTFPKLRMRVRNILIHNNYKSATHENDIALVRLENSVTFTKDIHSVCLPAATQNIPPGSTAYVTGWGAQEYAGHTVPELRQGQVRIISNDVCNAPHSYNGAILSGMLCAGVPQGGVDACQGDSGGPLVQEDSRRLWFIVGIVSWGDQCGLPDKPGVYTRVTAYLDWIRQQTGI

| Structure (SMILES) | inhibition [1] | IC50 [2] | inhibition [3] | inhibition [4] | inhibition [5] | Activity [6] | Activity [7] | inhibition [8] | Activity [9] | Activity [10] | inhibition [11] | inhibition [12] |
| --- | --- | --- | --- | --- | --- | --- | --- | --- | --- | --- | --- | --- |
| COc1ncc(-c2nc(C(=O)NC(=N)N)c(N)nc2N2CCCCCC2)cn1 | Active | > 100 µM | Active | Active | Active | Active | Active | Active | Active | Active | Active |  |
| N=C(N)NC(=O)c1nc(Cl)c(N2CCCCCC2)nc1N [N,N-HEXAMETHYLENEAMILORIDE] |  | 27.3 µM |  |  |  |  |  |  |  |  |  | Active |
| N=C(N)NC(=O)c1nc(-c2cc3ccccc3o2)c(N2CCCCCC2)nc1N |  |  | Active |  |  | Active |  |  | Active |  | Active |  |
